HCT116 PTEN-null – growth suppressors of cells with PTEN tumor suppressor deletion; HCT116 PTEN-null viability, CellTiter-Glo, 60 h; stronger effect = lower value; viability, % at 10 µM; 1.2% of 140,000 active; AID 827;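 active = viability at or below a set limit, 4 SD under the median of all tested compounds, cut at about 3.7% in these data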;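 note: PTEN knockout HCT116 line with beta catenin targeted HCT116 as companion control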
Cav32 inh – inhibitors of human Cav3.2 T-type calcium channel; O95180; Cav3.2-expressing cells, Fluo-4 calcium fluorescence FDSS; stronger effect = lower value; B-score at 10 µM; 4% of 100,000 active; AID 449739;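 active = single-dose well whose peak fluorescence ratio is a statistical outlier from its plate by either plate-standardised score or position-corrected B-score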
H69AR growth 86K – blocks growth of human H69AR lung tumor cells | H69AR lung tumor viability, ATP luminescence, 72 h; stronger effect = lower value | viability, % at 10 µM | 6% of 85,000 active | AID 598;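 active = viability at or below 40%; inactive = viability above 40%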;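 note: multidrug resistant small cell line overexpressing MRP-1 efflux transporter; 100% = mean luminescence of untreated control wells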
Fibroblast inh – blocks proliferation of human lung fibroblasts; LL 47 human lung fibroblast viability, ATP luminescence; stronger effect = lower value; 1.1% of 85,000 active; AID 719; viability, % at 10 µM;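 active = viability at or below 50% in the single dose screen; inactive = viability above 50%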;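 note: compound exposure lasted 72 h before the ATP readout; 100% = median luminescence of untreated cell-only wells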
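Assay system: human lung fibroblast line LL 47, low passage. Input: 1,150 fibroblasts seeded per well. Times: overnight cell rest, 72 h compound treatment at 37 °C. Evaluation: % viability of median cell-only signal. Technique: luminescent ATP detection, CellTiter-Glo. Control set: cell-only wells, no compound.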
HUVEC prolif 384 – inhibitors of human endothelial cell proliferation. HUVEC proliferation, CellTiter-Glo luminescence, 72 h; stronger effect = lower value. viability, % at 10 µM (by protocol). 1.1% of 86,000 active. AID 648;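 active = viability at or below 30%; inactive = viability above 30%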;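 note: 100% = median luminescence of DMSO-only cell control wells on each plate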
HCT116 bCat-KO – beta-catenin-lacking colon tumor cell growth suppression. HCT116 beta-catenin knockout viability, CellTiter-Glo, 60 h; stronger effect = lower value. viability, % at 10 µM. 1.5% of 140,000 active. AID 818;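 active = viability at or under a set limit, the compound median less 4 SD, cut at about 6% in these data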;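 note: 0% = Hyamine 1622 control at 20 µM and 100% = untreated cell control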
The depositor's hits bear a star; . = not tested or not shown. The list is not random: actives were taken first. Their share in the collection is about 7.1%.

SMILES	HCT116 PTEN-null	Cav32 inh	H69AR growth 86K	Fibroblast inh	HUVEC prolif 384	HCT116 bCat-KO
COc1ccc(C(=O)Nc2nc3c(s2)CCCC3)cc1S(=O)(=O)N1CCCc2ccccc21	44.4	.	.	.	.	50.6
CC(=O)n1cc(-c2ccncc2)c2ccccc21	72.1	0.238	68.3	86.0	25.1*	86.5
CCOC(=O)C1CCCN(C(=O)c2cc3c(=O)n(C)c4ccccc4c3n2C)C1 (stereo not drawn)	100.5	3.05*	72.0	98.2	98.3	100.1
COc1ccc(-c2cnnc(N/N=C/c3c(C)nn(-c4ccccc4)c3Cl)n2)cc1	2.9*	.	.	.	.	4.7*
COc1ccc(C(=O)NCCSCc2ccc(C)cc2)cc1	105.2	-5.57*	.	.	.	102.5
COc1ccc(CNCCC(c2ccc(OC(C)C)cc2)C(C)C)cc1OC (stereo not drawn)	1.3*	-3.67*	.	.	.	1.2*
Cc1nc(NC(=O)c2ccccc2)sc1-c1csc(N)n1	44.1	0.347	29.9*	83.6	54.9	34.1
O=C(Nc1ccccc1)c1nn(-c2ccccc2)c(=O)cc1C(F)(F)F	30.2	-1.86	.	.	.	68.9
COc1ccc(-n2c(SCC(=O)NCc3ccco3)nc3c([nH]c4ccccc43)c2=O)cc1	73.7	0.704	51.0	82.8	77.2	83.6
Cc1ccc(-c2cc(-c3ccc(Cl)cc3)c(C#N)c(N)n2)o1	54.8	-1.59	7.1*	71.3	58.5	43.9
Nc1nnnn1/N=C/c1cccc(OCc2ccccc2Cl)c1	69.8	-0.451	72.4	88.4	16.5*	81.4
COc1ccc(-c2nc(C(F)(F)F)c(OC)o2)cc1OC	88.4	.	.	.	.	94.8
c1ccc(-c2ncnc3cc4n(c23)CCC4)cc1	90.0	0.795	100.6	93.0	92.4	105.1
O=C(c1ccco1)N1CCN(C/C=C/c2ccccc2)CC1	91.6	-0.474	90.9	94.8	89.4	94.0
Cc1ccc2oc(-c3ccc(NC(=O)CC(C)C)cc3)nc2c1	102.4	-0.108	98.5	93.8	106.3	86.0
Cc1noc(/C=C/c2ccco2)c1S(=O)(=O)N1CCC(C(=O)NC(C)c2ccccc2)CC1 (stereo not drawn)	77.1	-2.28	12.8*	95.5	85.8	75.8
CCSc1nc2ccc(N3C(=O)C4C5C=CC(C5)C4C3=O)cc2s1 (stereo not drawn)	85.9	.	.	.	.	77.3
CC(C)CC(=O)Nc1cccc(C(=O)Nc2ccccc2C(=O)O)c1	104.8	1.12	100.0	101.5	95.6	100.0
Cc1csc(SCC(=O)NCCc2ccc(Cl)cc2Cl)n1	90.7	.	.	.	.	95.5
CCCCCSc1nnc(-c2cc(Br)ccc2N)c(=O)[nH]1	90.5	-5.03*	87.9	102.3	99.2	97.7
CCOC(=O)c1sc(Nc2nc3c(OC)cccc3s2)nc1C	27.0	0.641	.	.	.	29.0
CCOC(=O)C1C(=O)C=C(c2ccc(C)cc2)CC1c1cccc([N+](=O)[O-])c1 (stereo not drawn)	44.0	.	.	.	.	35.6
O=C(N/N=C/C=C/c1ccccc1)c1n[nH]c2c1CCC2	28.5	.	.	.	.	25.0
CCOC(=O)Cc1csc(NC(=O)c2ccncc2)n1	92.6	-0.242	100.3	97.6	103.5	95.7
O=C(c1ccccc1)c1nn(-c2ccc(Cl)cc2)c(=O)cc1C(F)(F)F	1.7*	-2.58	.	.	.	2.2*
SMILES	HCT116 PTEN-null	Cav32 inh	H69AR growth 86K	Fibroblast inh	HUVEC prolif 384	HCT116 bCat-KO
Cc1ccc(NC(=O)C2(NC(=O)c3cccc(N4C(=O)CSC4c4ccccc4)c3)CCCCC2)cc1 (stereo not drawn)	59.5	-6.93*	.	.	.	65.0
O=C1c2cccc3c([N+](=O)[O-])ccc(c23)C(=O)N1c1ccc(Cl)cn1	1.6*	.	.	.	.	1.8*
COC(=O)C1=C(C)N=c2s/c(=C3\C(=O)Nc4ccccc43)c(=O)n2C1c1ccccc1 (stereo not drawn)	93.8	.	0.9*	81.8	3.3*	98.2
CN(C)c1ccc(C(=O)c2ccc(N(C)C)c(N)c2)cc1N	87.2	.	21.6*	85.2	78.2	77.8
COc1cc(C2Nc3cccc4cccc(c34)N2)ccc1OC(C)=O	93.7	-0.807	.	108.4	74.6	88.9
Cc1ccc2nc(N(CCCN(C)C)C(=O)c3ccc4c(c3)CCCC4)sc2c1	1.0*	.	.	.	.	3.4*
CC(C)(C)C(=O)Cn1c(=N)n(Cc2ccccc2)c2ccccc21	79.1	-4.14	38.4*	91.1	113.0	83.1
CN(C)c1ccc(C(c2nnnn2CCOC(=O)Nc2ccc(Cl)cc2)N2CCOCC2)cc1 (stereo not drawn)	76.0	-4.12*	89.0	99.2	97.6	80.1
COc1cc2c(cc1NC(=O)COC(=O)C(CCSC)NC(=O)c1ccccc1Cl)oc1ccccc12 (stereo not drawn)	73.8	.	.	.	.	73.9
O=C(/C=C/c1ccccc1Cl)c1ccccc(=O)c1O	2.1*	.	.	.	.	1.3*
N=c1c2c(-c3ccccc3)c(-c3ccccc3)n(Cc3ccco3)c2ncn1Cc1ccco1	1.4*	-9.34*	1.4*	.	2.7*	1.5*
CC1(C)Cc2nc3sc4c(=O)n(CC(=O)NCc5ccco5)cnc4c3cc2CO1	40.1	-0.243	21.7*	83.0	67.6	42.5
CCCCNC(=O)CCSc1ccc(C)cc1	101.6	.	.	.	.	90.7
CCN(CC)C(=O)Cn1nc(-c2ccccc2O)nc1SCC(=O)Nc1ccc(OC)cc1	75.2	-3.52	35.4*	92.5	77.8	83.5
O=C(Nc1ccc(Cl)cc1C(=O)NCCN1CCOCC1)c1ccc(Cl)cc1Cl	106.6	-0.624	37.8*	92.0	77.4	91.0
CCOC(=O)Cn1nnnc1CN(Cc1ccc(OC)cc1)Cc1cc2cc(C)ccc2[nH]c1=O	88.4	-1.41	68.4	99.7	102.2	86.5
Cc1ccc(NC(=O)CC2C(=O)N(Cc3ccccc3)C(=S)N2NC(=O)c2ccccc2)c(C)c1 (stereo not drawn)	76.9	.	.	.	.	79.7
Cc1cc(C)nc(SCc2nnc(SCC(=O)N3CCCc4ccccc43)o2)n1	97.0	-0.497	83.0	100.3	92.0	99.9
N=C1S/C(=C\c2cn[nH]c2-c2ccc(F)cc2)C(=O)N1c1ccccc1F	75.4	.	.	.	.	82.3
CCOC(=O)c1cnc2c(c(C)nn2C)c1Oc1ccc(Cl)cc1	60.9	-6.71*	.	.	.	67.0
Cc1cc(C(=O)OCC(=O)Nc2ccc(F)cc2)c(C)o1	108.1	0.136	101.1	98.4	113.5	110.0
Cc1ccc2[nH]c(C(=O)O)c(NC(=O)CN3CCN(c4cccc(C)c4C)CC3)c2c1	86.5	-4.95*	87.6	98.8	94.3	85.7
CCNc1nc(SCc2ccccc2)nc(N2CCOCC2)n1	93.2	-4.95*	77.2	71.0	110.4	98.5
CCOC(=O)c1c(NC(=O)CSc2nnnn2C)sc(C)c1-c1ccc(C)cc1	19.8	-4.46*	70.2	86.6	55.0	19.9
O=C(NCC1(c2ccccc2)CCCC1)c1cccc(Br)c1	79.8	-7.47*	.	.	.	79.8
CCCn1c(SCC(=O)Nc2ccccc2Oc2ccccc2)n[nH]c1=O	95.5	0.834	51.7	102.4	102.6	92.0
